According to ChEMBL document CHEMBL3585304, “Synthesis and evaluation of tamoxifen derivatives with a long alkyl side chain as selective estrogen receptor down-regulators” (Bioorg Med Chem, 2015):
Activity calls are given as the source filed them. No cut-off for these calls is given here.

How the values were obtained:
Estrogen receptor = biological target: T1, Estrogen receptor (Homo sapiens, UniProt P03372); test: Inhibition of ERalpha (unknown origin) by fluorescence polarization-based competition binding assay
T1 sequence (P03372 whole entry): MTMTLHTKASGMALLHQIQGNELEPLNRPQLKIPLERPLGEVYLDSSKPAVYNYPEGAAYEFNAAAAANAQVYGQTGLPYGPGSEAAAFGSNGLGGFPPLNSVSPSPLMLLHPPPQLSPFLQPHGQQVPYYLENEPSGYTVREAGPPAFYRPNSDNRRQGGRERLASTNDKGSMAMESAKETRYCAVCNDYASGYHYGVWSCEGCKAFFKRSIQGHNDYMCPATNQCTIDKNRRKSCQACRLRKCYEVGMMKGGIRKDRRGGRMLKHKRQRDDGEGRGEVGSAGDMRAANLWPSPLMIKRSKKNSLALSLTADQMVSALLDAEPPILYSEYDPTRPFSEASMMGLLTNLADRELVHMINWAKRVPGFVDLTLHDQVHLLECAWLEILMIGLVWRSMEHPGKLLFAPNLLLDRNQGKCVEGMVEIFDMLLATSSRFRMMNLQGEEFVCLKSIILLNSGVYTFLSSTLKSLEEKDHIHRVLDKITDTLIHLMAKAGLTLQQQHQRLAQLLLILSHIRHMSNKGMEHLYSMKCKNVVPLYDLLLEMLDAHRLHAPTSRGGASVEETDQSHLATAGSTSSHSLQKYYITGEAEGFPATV

MCF7 [1] = test: Reduction in endogenous ERalpha expression in human MCF7 cells at 10 uM after 6 hrs by Western blot analysis; assay type: functional, cell-based
In short: (§1)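 MCF-7 cells exposed to compounds (10 µM shown for the chain-length series) for 6 h. Cells lysed in 1% SDS, 0.1 M Tris–HCl pH 7.0, 10% glycerol and boiled 10 min. Protein measured by BCA, and equal amounts run on SDS–PAGE, transferred to PVDF and immunoblotted for endogenous ERα.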

MCF7 [2] = test: Reduction in endogenous ERalpha expression in human MCF7 cells after 6 hrs by Western blot analysis; assay type: functional, cell-based; in short: as §1
MCF7 [3] = test: Reduction in endogenous ERalpha expression in human MCF7 cells at 0.1 to 1 uM after 6 hrs by Western blot analysis in presence of 10 uM MG132 proteasome inhibitor; assay type: functional, cell-based
In short: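 MCF-7 cells incubated 6 h with graded compound concentrations, with or without proteasome inhibitor MG132 (10 µM). Lysis in 1% SDS, 0.1 M Tris–HCl pH 7.0, 10% glycerol, then boiling 10 min. BCA protein assay, equal loading on SDS–PAGE, PVDF transfer, and Western blot detection of ERα.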

SMILES	IC50 (Estrogen receptor) [nM]	inhibition (MCF7 [1])	inhibition (MCF7 [2])	inhibition (MCF7 [3])
CCCCCCCCCCCCCCCCCCNCCOc1ccc(/C(=C(/CC)c2ccccc2)c2ccc(O)cc2)cc1	> 100000	–	–	–
CCC(=C(c1ccc(O)cc1)c1ccc(OCCN(C)C)cc1)c1ccccc1	–	inactive	–	–
CCCCCCCCCCCCNCCOc1ccc(/C(=C(/CC)c2ccccc2)c2ccc(O)cc2)cc1	14	–	–	–
CCCCCCCCNCCOc1ccc(/C(=C(/CC)c2ccccc2)c2ccc(O)cc2)cc1	53	inactive	–	–
CC/C(=C(\c1ccc(O)cc1)c1ccc(OCCNCCCCCCCCCCF)cc1)c1ccccc1	3.4	Active	Dose-dependent effect	inactive
CCCCCCCCCCNCCOc1ccc(/C(=C(/CC)c2ccccc2)c2ccc(O)cc2)cc1	3.6	Active	–	–
CCCCCCNCCOc1ccc(/C(=C(/CC)c2ccccc2)c2ccc(O)cc2)cc1	151	inactive	–	–
CC/C(=C(\c1ccc(O)cc1)c1ccc(OCCNC)cc1)c1ccccc1	–	inactive	–	–
CCCCCCCCCCCCCCCCNCCOc1ccc(/C(=C(/CC)c2ccccc2)c2ccc(O)cc2)cc1	4.8	inactive	–	–
CCCCCCCCCCCCCCNCCOc1ccc(/C(=C(/CC)c2ccccc2)c2ccc(O)cc2)cc1	11	inactive	–	–
CC/C(=C(\c1ccc(O)cc1)c1ccc(OCCNCCCCCCCCCCO)cc1)c1ccccc1	210	inactive	–	–
